Results: ChEMBL document CHEMBL2040763, “Waikialoid A suppresses hyphal morphogenesis and inhibits biofilm development in pathogenic Candida albicans” (J Nat Prod, 2012)
Activity calls are given as the source filed them. The rule behind the calls is not given here.

Columns and labels:
[1] = tested on: Candida albicans; test: Antifungal activity against Candida albicans DAY185 assessed as lowest compound concentration causing =>80% reduction in cell viability after 48 hrs by XTT assay; assay type: organism-based
[2] = tested on: Candida albicans; test: Antifungal activity against Candida albicans DAY185 assessed as inhibition of biofilm formation after 48 hrs by XTT assay; assay type: functional, organism-based
[3] = tested on: MIA PaCa-2; test: Cytotoxicity against human MIAPaCa2 after 24 hrs by MTT assay; assay type: cell-based; settings: MIA PaCa-2, 24 h
In short: (§1)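 MIA PaCa-2 cells, 10^4 per well, attached overnight at 37 °C, 5% CO2; compounds in DMSO added (final DMSO 1% by vol.), 24 h exposure; viability by MTT assay.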

[4] = tested on: Candida albicans; test: Antifungal activity against Candida albicans DAY185 assessed as inhibition of hyphae formation after 6 hrs by phase contrast microscopic analysis; assay type: functional, organism-based
In short: (§2)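 BHI overnight cells washed, suspended in PBS, seeded 1×10^6 cells/well, 37 °C 1 h; non-adherent cells washed off; RPMI 1640 with 2% glucose plus compound in DMSO (1% by vol.), 37 °C up to 24 h; germ tubes/hyphae scored by phase contrast microscopy (×200) at 2.5, 6 and 24 h.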

[5] = tested on: Candida albicans; test: Antifungal activity against Candida albicans DAY185 assessed as inhibition of germ tube formation at 50 uM after 6 hrs by phase contrast microscopic analysis; assay type: functional, organism-based; in short: as §2
[6] = tested on: Candida albicans; test: Antifungal activity against Candida albicans DAY185 assessed as inhibition of hyphae formation at 50 uM after 6 hrs by phase contrast microscopic analysis; assay type: functional, organism-based; in short: as §2
[7] = tested on: Candida albicans; test: Antifungal activity against Candida albicans DAY185 assessed as truncated hyphae formation at 50 uM after 24 hrs by phase contrast microscopic analysis; assay type: functional, organism-based; in short: as §2
[8] = tested on: Candida albicans; test: Antifungal activity against Candida albicans DAY185 assessed as inhibition of biofilm formation at 0.2 to 100 uM administered 2 to 4 hrs after microbial seeding in 96-well microplate followed by 48 hrs incubation by XTT assay; assay type: functional, organism-based
In short: (§3)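 Time-of-addition variant of the biofilm assay: compound 100 to 0.2 μM added at -0.5, 0, 2, 4, 6 or 8 h after seeding in RPMI 1640/MOPS; at 48 h wells washed twice with PBS, biofilm quantified by XTT; triplicate in each of three trials; IC50 for 50% reduction of biofilm formation from curve fitting.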

[9] = tested on: Candida albicans; test: Antifungal activity against Candida albicans DAY185 assessed as inhibition of biofilm formation at 0.2 to 100 uM administered 6 hrs after microbial seeding in 96-well microplate followed by 48 hrs incubation by XTT assay; assay type: functional, organism-based; in short: as §3
[10] = tested on: Candida albicans; test: Antifungal activity against Candida albicans DAY185 assessed as inhibition of biofilm formation at 0.2 to 100 uM administered 8 hrs after microbial seeding in 96-well microplate followed by 48 hrs incubation by XTT assay; assay type: functional, organism-based; in short: as §3
[11] = tested on: MIA PaCa-2; test: Cytotoxicity against human MIAPaCa2 up to 200 uM after 24 hrs by MTT assay; assay type: cell-based; settings: mia paca-2, 24 h; in short: as §1

| Structure (SMILES) | MIC [1] [µM] | IC50 [2] [µM] | further results |
| --- | --- | --- | --- |
| CC1(C)C=Cc2c(ccc3c2NC(=O)[C@@]32[C@H](O)[C@@]34NC(=O)[C@]5(CCCN5C3=O)C[C@H]4C2(C)C)O1 [SCLEROTIAMIDE] | > 200 | 93.5 | – |
| CC1(C)C=Cc2c(ccc3c2[N+]([O-])=C2C(C)(C)[C@@H]4C[C@]56CCCN5C(=O)[C@]4(NC6=O)[C@H]4N5C(=O)[C@@]67CCCN6C(=O)[C@@]56[C@@H]([C@]234)[C@]2(O)C(=[N+]([O-])c3c2ccc2c3C=CC(C)(C)O2)C(C)(C)[C@@H]6C7)O1 [WAIKIALOID B] | > 200 | 46.3 | IC50 [3]: 8.2 µM |
| C/C=C/C=C/C=C/[C@H]1C[C@@H](O)C[C@@H](O)[C@@H]1C [WAIKIALIDE B] | > 200 | 97 | – |
| CC1(C)C=Cc2c(ccc3c2[N+]([O-])=C2C(C)(C)[C@@H]4C[C@]56CCCN5C(=O)[C@]4(NC6=O)[C@H]4N5C(=O)[C@@]67CCCN6C(=O)[C@@]56[C@H](c5c([nH]c8c9c(ccc58)OC(C)(C)C=C9)C(C)(C)[C@@H]6C7)[C@]234)O1 [WAIKIALOID A] | > 200 | 1.4 | inhibition [2]: Dose-dependent effect; inhibition [4]: Dose-dependent effect; inhibition [5]: Active; inhibition [6]: Active; Activity [7]: Active; inhibition [8]: Active; inhibition [9]: inactive; inhibition [10]: inactive; Activity [11]: Non-toxic |
| CC1(C)C=Cc2c(ccc3c2[N+]([O-])=C2C3=C[C@@]34NC(=O)[C@]5(CCCN5C3=O)C[C@H]4C2(C)C)O1 [AVRAINVILLAMIDE] | > 200 | 43.3 | IC50 [3]: 11.3 µM |
| C/C=C/C=C/C=C/[C@H]1C[C@@H](O)CC(=O)[C@@H]1C [WAIKIALIDE A] | > 200 | 32.4 | inhibition [4]: Dose-dependent effect; inhibition [5]: Active; inhibition [6]: Active; Activity [7]: Active |
| CC1(C)C=Cc2c(ccc3c2NC(=O)[C@@]32C[C@@]34NC(=O)[C@]5(CCCN5C3=O)C[C@H]4C2(C)C)O1 [NOTOAMIDE B] | > 200 | 109 | – |
| CC1(C)C=Cc2c(ccc3c4c([nH]c23)C(C)(C)[C@@H]2C[C@]35CCCN3C(=O)[C@@]2(C4)NC5=O)O1 [STEPHACIDIN A] | > 200 | 55.2 | – |
| CC(C)=CCC/C(C)=C/CC/C(C)=C/CO [FARNESOL] | > 200 | 129 | – |
| CC1(C)C=Cc2c(ccc3c4c([nH]c23)C(C)(C)[C@@H]2C[C@]35CCCN3C(=O)[C@]2(NC5=O)[C@H]4O)O1 [NOTOAMIDE R] | > 200 | 97.3 | – |
